Most compounds without a hit are left out; they make up all but 2.4% or so of the library.
SUMO1-SIM PPI – modulators of SUMO1 protein-protein interactions, primary screen, biochemical, uHTS; 360,000 compounds, 0.33% hits; inhibition, % at 20 µM; AID 602429, 2012; SUMO1 binding to a labelled peptide, TR-FRET, 1 h; Small ubiquitin-related modifier 1 (Homo sapiens), P63165; in the data active means inhibition above about 37%
Target sequence (P63165 whole entry, looked up): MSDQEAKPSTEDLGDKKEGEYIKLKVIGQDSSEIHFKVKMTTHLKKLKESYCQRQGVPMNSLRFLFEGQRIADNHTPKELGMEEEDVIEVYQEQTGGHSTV
LMPTP block – LMPTP phosphatase inhibitors, primary screen, biochemical, fluorescence intensity, uHTS | recombinant LMPTP-A, OMFP fluorogenic substrate | Low molecular weight phosphotyrosine protein phosphatase (Homo sapiens), P24666 | 360,000 compounds, 0.22% hits | AID 651560, 2012 | inhibition, % at 20 µM;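 active means compounds that cut the enzyme signal by at least half of the control window in the single-dose screen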
Target sequence (P24666 whole entry, looked up): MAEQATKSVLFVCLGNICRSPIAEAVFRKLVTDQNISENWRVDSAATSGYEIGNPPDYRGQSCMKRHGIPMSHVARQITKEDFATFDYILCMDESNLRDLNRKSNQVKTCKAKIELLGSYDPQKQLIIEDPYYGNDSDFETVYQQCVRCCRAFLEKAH
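Test system – LMPTP-A enzyme · Amount – LMPTP-A at 0.625 nM final in the reaction · Buffer or medium – Bis-Tris pH 6.0, DTT, detergent · Reagent – OMFP 400 µM · Doses – single 20 µM dose · Schedule – reaction 50 min, room temperature, dark · Detection – fluorescence intensity of OMFP turnover product · Evaluation – percent inhibition versus substrate-only and uninhibited controls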
Scp1 inh – Scp-1 phosphatase inhibitors, primary screen, biochemical, colorimetric, uHTS; Carboxy-terminal domain RNA polymerase II polypeptide A small phosphatase 1 (Homo …; Recombinant Scp1, phosphopeptide, malachite green phosphate absorbance; inhibition, % at 20 µM; 340,000 compounds, 0.88% hits; AID 493091, 2011;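 active means inhibition above about 50% at 20 µM, limit read from the data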
Target sequence (Q9GZU7 76-261 limits assumed): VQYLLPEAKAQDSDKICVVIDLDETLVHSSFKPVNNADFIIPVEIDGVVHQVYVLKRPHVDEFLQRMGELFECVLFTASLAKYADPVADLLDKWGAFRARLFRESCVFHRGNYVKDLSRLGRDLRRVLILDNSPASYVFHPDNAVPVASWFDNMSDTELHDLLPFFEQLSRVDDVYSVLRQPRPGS
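Test system: SCP-1 catalytic domain; Buffer or medium: Acidic Tris acetate buffer with magnesium and detergent; Also added: Phosphorylated 17-residue peptide substrate; Compound: single 20 µM dose, 1% DMSO; Schedule: enzyme reaction 45 min at room temperature, colour 5 min, stabilisation 30 min; Signal: Phosphate-binding colour reagent, absorbance read at 630 nm.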
STEP inh – STEP phosphatase inhibitors, primary screen, biochemical, fluorescence intensity, uHTS; recombinant STEP, OMFP fluorogenic substrate; inhibition, % at 20 µM; 360,000 compounds, 0.25% hits; AID 588621, 2011;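 active means inhibition at 20 µM, scaled per plate between control wells, above about 37%, limit read from the data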
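material = STEP tyrosine phosphatase | reagent = fluorogenic phosphatase substrate OMFP at 25 µM final | doses = single compound dose of 20 µM, 1% DMSO final | schedule = 20 min reaction, room temperature, in the dark | measured by = fluorescence, 480/540 nm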
NadD block – inhibitors of S. aureus NadD, primary screen, biochemical, colorimetric, uHTS | Nicotinate-nucleotide adenylyltransferase NadD (Staphylococcus aureus N315) | purified NadD enzyme, colorimetric absorbance read-out | inhibition, % at 20 µM | 360,000 compounds, 0.78% hits | AID 602399, 2012; in the data active means inhibition above about 26%
DNMT1 inh – human DNMT1 methyltransferase inhibitors, primary screen, biochemical, molecular beacon, fluorescence, HinP1I cleavage, uHTS | 360,000 compounds, 0.83% hits | inhibition (reported as % activation of signal), % at 10 µM | DNA (cytosine-5)-methyltransferase 1 (Homo sapiens), P26358; in the data active means inhibition above about 50%
Scp1 confirm – Scp-1 phosphatase inhibitors, retest, confirmation, biochemical, colorimetric, single concentration; recombinant SCP-1 catalytic domain, phosphate release, malachite green absorbance; 2,500 compounds, 61% hits; shares compounds with Scp1 inh; inhibition, % at 20 µM
MG interference – colorimetric readout interference by compounds, confirmation, artefact control for Scp-1 inhibitor project, biochemical, single concentration; shares compounds with Scp1 inh; Colorimetric interference counterscreen, malachite green absorbance 630 nm; apparent inhibition (interference), % at 20 µM; 2,500 tested, under 10 active;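 further: compounds added after enzyme reaction finished so only phosphate colour detection is probed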
Scp-1 Tm shift – Scp-1 binding by thermal shift, confirmation, orthogonal assay for Scp-1 inhibitor project, biophysical, differential scanning fluorimetry. shares compounds with Scp1 inh. 1,500 compounds, 25% hits. Recombinant SCP1, Sypro Orange thermal shift Tm. thermal shift relative to vanadate control, % at 40 µM. AID 540329, 2011;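 active means substances whose mean melting-temperature shift, as a percentage of the reference inhibitor's shift, reaches about 5.3%, limit read from the data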
Each line names hits and unclear results; the compound was inactive in the other large screens (follow-up assays come after a bar, where shown).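 How the source made its calls, unless noted: active means inhibition of at least 30% at 20 µM; inactive means the rest.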

CCOc1ccc(-n2c(C)c(C(C)=O)c3cc(OCC(N)=O)ccc32)cc1	none
CC(CCc1ccco1)NC(=O)c1cccc2c1C(=O)N(C1CCCCC1)C2 (stereo not given)	none
COc1cc(C)c(CN2CCN(CC(=O)Nc3ccccc3C(=O)NC3CC3)CC2)cc1OC	none
CCc1ccc(OCC(=O)N(CC)CC)cc1	none
Cc1nnc2ccc(-c3ccc(NC(=O)c4ccco4)cc3)nn12	SUMO1-SIM PPI 51.8, Scp1 inh 89.0 | Scp1 confirm inactive | MG interference inactive
O=C(Cc1ccc(F)cc1)Nc1nnc(-c2ccc(F)cc2)o1	none
CC(=O)Nc1ccc(S(=O)(=O)N2CCCC2C(=O)Nc2ccc3c(c2)OCCO3)cc1 (stereo not given)	none
CSc1ccc(/C=N/NC(=O)c2ccc(C)c(C)c2)cc1	Scp1 inh 83 | Scp1 confirm 59 | MG interference inactive | Scp-1 Tm shift inactive
CCCn1nc(NC(=O)COC)c2cc3cc(C)ccc3nc21	Scp1 inh 62.2 | Scp1 confirm inactive | MG interference inactive
O=C(O)C1Cc2ccccc2CN1C(=O)COc1ccc(Br)cc1 (stereo not given)	Scp1 inh 53.1 | Scp1 confirm 55.0 | MG interference inactive | Scp-1 Tm shift inactive
Cn1ccsc1=NC(=O)c1ccc(Cl)c([N+](=O)[O-])c1	Scp1 inh 53.8 | Scp1 confirm inactive | MG interference inactive
COc1ccc(C(=O)N/N=C/c2ccc(OC)c(CN3CCCc4ccccc43)c2)cc1	Scp1 inh 56 | Scp1 confirm inactive | MG interference inactive
O=C1NC[C@H](Cc2ccc(O)cc2)N(C[C@H]2CCCN2C[C@H](Cc2ccc(O)cc2)N2C[C@H](Cc3ccc(O)cc3)N(CCc3ccccc3)C(=O)C2=O)C1=O	none (no result: Scp1 inh)
CC[C@@H]1Cc2[nH][nH]c(=O)c2[C@H](c2ccc(Cl)cc2)O1	none (no result: Scp1 inh, STEP inh, DNMT1 inh)
CC(=O)N1CCOc2ccc(S(=O)(=O)NC[C@H]3O[C@@H](n4ccc(=O)[nH]c4=O)[C@H](O)[C@@H]3O)cc21	none | Scp1 confirm inactive | MG interference inactive
CC(C)(C)c1ccc(OCCNC(=S)Nc2ccccc2)cc1	Scp1 inh 57 | Scp1 confirm inactive | MG interference inactive
Cc1ccc(S(=O)(=O)N(CCCO)CC(O)CON=C2c3ccccc3-c3ccccc32)cc1 (stereo not given)	Scp1 inh 61 | Scp1 confirm inactive | MG interference inactive
CC(=O)/C(C[N+]1(C)CCCCC1)=N\O	Scp1 inh 105 | Scp1 confirm 84 | MG interference inactive | Scp-1 Tm shift inactive
CN(C)CCOc1ccccc1-c1ccccc1	Scp1 inh 76 | Scp1 confirm inactive | MG interference inactive
N#Cc1ccsc1NC(=O)COC(=O)C1=NNC(=O)CC1	SUMO1-SIM PPI 38.1, LMPTP block 61.8, Scp1 inh 70.8 | Scp1 confirm 49.1 | MG interference inactive | Scp-1 Tm shift inactive
CCOc1cc(/C=C2/NC(=O)N(CC(=O)OC)C2=O)ccc1O	none
CCC(=O)N1c2ccccc2-c2nnc(SC)nc2OC1c1ccc(N(C)C)cc1 (stereo not given)	none
COc1cc2sc3ccc(C#Cc4ccccn4)cc3c(=O)c2cc1OC	Scp1 inh 50 | Scp1 confirm inactive | MG interference inactive
Cn1c(SCC(=O)c2ccc(O)c(O)c2)nnc1-c1cccs1	Scp1 inh 67 | Scp1 confirm 50 | MG interference inactive | Scp-1 Tm shift inactive
Fc1ccc2nncc(SCc3ccccc3Cl)c2c1	none
O=C1CCC(CCC(=O)N2CCCC(C(=O)c3cccc(C(F)(F)F)c3)C2)=NN1 (stereo not given)	none | Scp1 confirm inactive | MG interference inactive
O=C1C(Cc2c[nH]c3ccccc23)NC(=S)N1C1CCCCC1 (stereo not given)	none
CC(=O)CSc1ccc(C(=O)O)cn1	none
CCC[N+]1(CC#CC(O)(c2ccccc2)C2CCCCC2)CCCCC1 (stereo not given)	none
COc1cc(CC2COC(c3ccc(O)c(OC)c3)C2COC(C)=O)ccc1O (stereo not given)	Scp1 inh 85.3, DNMT1 inh 63.2 | Scp1 confirm 61.1 | MG interference inactive | Scp-1 Tm shift inactive
COc1ccc(NS(=O)(=O)c2cccc(C(=O)N/N=C/c3c(F)c(F)c(F)c(F)c3F)c2)cc1	Scp1 inh 75 | Scp1 confirm 52 | MG interference inactive | Scp-1 Tm shift 7.3
O=C(CN1C(=O)/C(=C2/SC(=S)N(CCS(=O)(=O)O)C2=O)c2ccccc21)Nc1cccc(Br)c1	Scp1 inh 82, STEP inh 87 | Scp1 confirm 81 | MG interference inactive | Scp-1 Tm shift 16
CC(=O)Nc1ccc(-c2ccc3nnc(C)n3n2)cc1	none
Cc1cc(C)c(S(=O)(=O)N2CCOC2CNC(=O)C(=O)NCc2ccco2)c(C)c1 (stereo not given)	none
S=c1nc[nH]c2c1ncn2C1CCCO1 (stereo not given)	none
O=C(O)CCCCCn1c(SCc2cc(=O)n3ccccc3n2)nc2ccsc2c1=O	none
O=C(CSc1nc(-c2ccc(F)cc2)cs1)NC(=O)NCc1ccco1	Scp1 inh 73.9 | Scp1 confirm 39.1 | MG interference inactive | Scp-1 Tm shift inactive
CC(C)OP(=O)(OC(C)C)C1(NS(=O)(=O)c2ccc(Cl)cc2)C=C(Cl)C(=O)C(Cl)=C1	none
CCCCNC(=O)c1ccc2nc(-c3ccco3)c(-c3ccco3)nc2c1	SUMO1-SIM PPI 40.0, Scp1 inh 53.0, DNMT1 inh 81.1 | Scp1 confirm 51.3 | MG interference inactive | Scp-1 Tm shift 12.7
Cc1ccc(Cl)cc1NC(=O)CSc1sc2c(O)cc(=O)[nH]c2c1C#N	Scp1 inh 56 | Scp1 confirm 62 | MG interference inactive | Scp-1 Tm shift 16
Cc1ccc(OCC(=O)N2N=C(c3ccncc3)CC2(O)C(F)(F)F)cc1C (stereo not given)	Scp1 inh 102.7 | Scp1 confirm inactive | MG interference inactive
NS(=O)(=O)c1ccc(Nc2nc(-c3ccc(F)cc3)cs2)cc1	none

Compound activity as filed in PubChem BioAssay.
